Experimental data: ChEMBL document CHEMBL2093137, “WHO-TDR NTD Screening”
≈ marks a conversion by molar mass, not a printed value.

What was measured:
[1] = test system: Trypanosoma brucei brucei; assay: WHO-TDR: Human African Trypanosomiasis (HAT); format: functional, organism-based; conditions: Squib-427
Procedure, shortened: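 In this whole-organism screen, the target was the bloodstream form of Trypanosoma brucei, strain Squib 427. A diverse set of 10,000 compounds from Life Chemicals, previously filtered for drug-likeness and reactive groups, was assayed by standard published procedures using reference drugs as positive controls. Each value is an IC50 for antiparasitic potency.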

Leishmania infantum = assay: WHO-TDR: Leishmaniasis; format: functional, organism-based, Mus musculus; conditions: Macrophage
Procedure, shortened: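 Intracellular amastigotes of Leishmania infantum MHOM/MA(BE)/67, hosted in murine peritoneal macrophages, were exposed to compounds from a 10,000-member diverse library supplied by Life Chemicals. The library had been filtered for drug-likeness and reactive groups. The reported IC50 expresses antiparasitic potency.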

Onchocerca ochengi [2] = assay: (§1) WHO-TDR: Onchocerciasis; format: functional; design: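 at 12.5 µM on microfilariae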
Procedure, shortened: (§2)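 Following previously published standard procedures, with reference drugs as positive controls, a diverse Life Chemicals library was tested on whole Onchocerca ochengi or Onchocerca lienalis microfilariae. The library held 10,000 compounds filtered for drug-likeness and reactive groups. Activity is recorded both as percent inhibition and as IC50.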

Plasmodium falciparum K1 = assay: WHO-TDR: Malaria; format: functional, organism-based, Homo sapiens; conditions: Erythrocyte
Procedure, shortened: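 Previously published standard procedures, including a reference drug as positive control, were used to screen whole Plasmodium falciparum K1 parasites inside human red blood cells. IC50 is the measure of antiplasmodial potency. The compounds were a 10,000-member diverse Life Chemicals library.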

[3] = WHO-TDR: Cytotoxicity; format: toxicity, cell-based; conditions: human, MRC5 cells
Onchocerca ochengi [4] = assay: as §1; format: functional; design: concentration or dose not given beside the values; procedure, shortened: as §2; remark: listed apart in the source
Schistosoma mansoni = assay: WHO-TDR: Schistosomiasis; format: functional; design: concentration or dose not given beside the values
Procedure, shortened: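 Activity appears as percent inhibition and as IC50. The underlying screen tested a diverse library of 10,000 compounds, supplied by Life Chemicals, on whole larval and/or adult worms of the Puerto Rican strain of Schistosoma mansoni.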

Trypanosoma cruzi = assay: WHO-TDR: Chagas disease; format: functional, organism-based, Homo sapiens; conditions: MRC5
Procedure, shortened: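 Intracellular amastigotes of the Trypanosoma cruzi Tulahuen CL2 beta-galactosidase strain, grown in MRC-5SV2 human lung fibroblast host cells, were tested in a whole-organism screen. The compounds came from a 10,000-member diverse Life Chemicals library that had been filtered for drug-likeness and reactive groups. Previously published standard procedures were followed, with a reference drug as positive control, and potency is reported as IC50.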

| IC50 [1] [µg/mL] | IC50 (Leishmania infantum) [µg/mL] | IC50 (Plasmodium falciparum K1) [µg/mL] | Compound | % Inhibition (Onchocerca ochengi [2]) [%] | IC50 [3] [µg/mL] | % Inhibition (Onchocerca ochengi [4]) [%] | % Inhibition (Schistosoma mansoni) [%] | IC50 (Trypanosoma cruzi) [µg/mL] |
| --- | --- | --- | --- | --- | --- | --- | --- | --- |
| 6.11 (≈ 13.3 µM) | > 13.8 | > 13.8 | Cc1ccc(S(=O)(=O)N2CCCCC2CC(=O)Nc2ccc(F)c(C(F)(F)F)c2)cc1 (stereo unspecified) | 0 | > 13.8 | 0 | 0 | 0.889 (≈ 1.94 µM) |
| > 12.6 | > 12.6 | > 12.6 | COc1ccccc1OCC(=O)Nc1nc(CSCc2ccc(F)cc2)cs1 | 0 | > 12.6 | 100 | 0 | > 12.6 |
| 0.459 (≈ 1.03 µM) | > 13.3 | 4.63 (≈ 10.4 µM) | O=C(Nc1ccc(F)cc1)Nc1nc(C(=O)N2CCN(c3ccccc3F)CC2)cs1 | 0 | 5.3 (≈ 11.9 µM) | 0 | 0 | 4.32 (≈ 9.74 µM) |
| > 14.7 | > 14.7 | > 14.7 | O=C(CSc1nc(CC(=O)N2CCN(c3ccccc3F)CC2)cs1)Nc1ccc(F)cc1 | 0 | > 14.7 | 100 | 0 | > 14.7 |
| 0.319 (≈ 0.902 µM) | 3.43 (≈ 9.71 µM) | 0.754 (≈ 2.13 µM) | CC(CNC(=O)Nc1ccc(Oc2ccccc2)cc1)N1CCCCC1 (stereo unspecified) | 75 | > 10.6 | 100 | 0 | 3.98 (≈ 11.3 µM) |
| 4.14 (≈ 9.71 µM) | > 12.8 | 2.96 (≈ 6.93 µM) | O=C(Cn1c(=O)n(Cc2cccnc2)c(=O)c2ncccc21)c1ccc2c(c1)CCCC2 | 0 | > 12.8 | 100 | 0 | 3.81 (≈ 8.93 µM) |
| > 14.1 | > 14.1 | > 14.1 | Cc1c(S(=O)(=O)CCNC(=O)NC2CCCCC2)c2ccccc2n1Cc1ccc(F)cc1 | 0 | > 14.1 | 100 | 0 | > 14.1 |

Continued, molecule first:

| Compound | IC50 [1] [µg/mL] | IC50 (Leishmania infantum) [µg/mL] | IC50 (Plasmodium falciparum K1) [µg/mL] | % Inhibition (Onchocerca ochengi [2]) [%] | IC50 [3] [µg/mL] | % Inhibition (Onchocerca ochengi [4]) [%] | % Inhibition (Schistosoma mansoni) [%] | IC50 (Trypanosoma cruzi) [µg/mL] |
| --- | --- | --- | --- | --- | --- | --- | --- | --- |
| Cc1nc2c(SCC#N)nnc(-c3ccccc3)c2s1 | 6.52 (≈ 21.8 µM) | > 8.95 | 6.75 (≈ 22.6 µM) | 0 | > 8.95 | 25 | 0 | 0.444 (≈ 1.49 µM) |
| CN1CCN(C(CNC(=O)c2ccc(F)c(F)c2)c2ccc3c(c2)CCN3C)CC1 (stereo unspecified) | > 12.4 | 4.03 (≈ 9.71 µM) | 1.47 (≈ 3.54 µM) | 0 | 3.34 (≈ 8.05 µM) | 100 | 0 | > 12.4 |
| CSc1nc(NC(C)C)c2cnn(CCNC(=O)C34CC5CC(CC(C5)C3)C4)c2n1 | 4.07 (≈ 9.49 µM) | > 12.9 | > 12.9 | 0 | > 12.9 | 100 | 0 | 4.17 (≈ 9.73 µM) |
| CCCc1cc(=O)[nH]c(-n2nc(C)cc2NC(=O)C23CC4CC(CC(C4)C2)C3)n1 | < 0.119 | 3.84 (≈ 9.71 µM) | 0.119 (≈ 0.3 µM) | 75 | < 0.119 | 100 | 100 | < 0.119 |
| Cc1cc(NC(=O)c2cccs2)n(-c2nc3c(c(=O)[nH]2)CCC3)n1 | 3.2 (≈ 9.37 µM) | 5.3 (≈ 15.5 µM) | 10.2 (≈ 30 µM) | 0 | 2.03 (≈ 5.94 µM) | 0 | 0 | 0.56 (≈ 1.64 µM) |
| O=C(NCc1cccs1)c1cn(Cc2ccccc2)nc1OCc1ccccc1 | 4.85 (≈ 12 µM) | > 12.1 | 6.04 (≈ 15 µM) | 0 | 2.72 (≈ 6.74 µM) | 100 | 0 | 2.09 (≈ 5.18 µM) |
| CN(C)C(CNS(=O)(=O)c1cc(Cl)ccc1Cl)c1ccsc1 (stereo unspecified) | 3.82 (≈ 10.1 µM) | > 11.4 | 7.08 (≈ 18.7 µM) | 0 | > 11.4 | 100 | 0 | > 11.4 |
| Cc1cc(C(=O)N(CCCN(C)C)c2nc3c(C)ccc(Cl)c3s2)no1 | 0.378 (≈ 0.962 µM) | 4.17 (≈ 10.6 µM) | 3.3 (≈ 8.41 µM) | 0 | 5.07 (≈ 12.9 µM) | 100 | 0 | 4.14 (≈ 10.5 µM) |
| CCC(CO)Nc1nc(Nc2ccc(C)c(C)c2)c2nccnc2n1 (stereo unspecified) | 3.66 (≈ 10.8 µM) | > 10.2 | > 10.2 | 0 | > 10.2 | 100 | 0 | > 10.2 |
| O=C(CC1CSc2nccc(=O)n21)Nc1cc(C(F)(F)F)cc(C(F)(F)F)c1 (stereo unspecified) | > 12.7 | > 12.7 | > 12.7 | 0 | > 12.7 | 100 | 0 | > 12.7 |
| CCOc1ccc(N2CC(CNS(=O)(=O)c3c(C)cc(C)cc3C)CC2=O)cc1 (stereo unspecified) | > 12.5 | > 12.5 | > 12.5 | 0 | > 12.5 | 100 | 0 | > 12.5 |
| CN(C1CC1)S(=O)(=O)c1ccc(C(=O)Nc2onc3c2CCCC3)cc1 | 5.97 (≈ 15.9 µM) | > 11.3 | > 11.3 | 0 | > 11.3 | 100 | 0 | 3.56 (≈ 9.49 µM) |
| CN(C)C(CNC(=O)c1ccc(-c2ccccc2)cc1)c1ccsc1 (stereo unspecified) | 0.395 (≈ 1.13 µM) | > 10.5 | 8.47 (≈ 24.2 µM) | 0 | > 10.5 | 0 | 0 | 3.32 (≈ 9.49 µM) |
| O=C(COc1ccc(Cl)cc1Cl)Nc1onc2c1CCC2 | 0.334 (≈ 1.02 µM) | > 9.81 | > 9.81 | 0 | > 9.81 | 0 | 0 | > 9.81 |
| COc1ccc(N2CCN(C(=O)c3csc(NC(=O)c4ccccc4)n3)CC2)cc1 | > 12.7 | 6.56 (≈ 15.5 µM) | > 12.7 | 0 | > 12.7 | 100 | 0 | > 12.7 |
